The source of these data is ChEMBL document CHEMBL1134468 (J Med Chem, 2001).

Where a SMILES comes first, the peptide text is derived from it. The star is where a group is joined. Argψ(CH2NH)TyrNH2 = N=C(N)NCCC[C@@H](CN[C@@H](Cc1ccc(O)cc1)C(N)=O)N*

Assay [1] addresses T1, Neuropeptide Y receptor type 1 (Homo sapiens, UniProt P25929).
T1 sequence (P25929 whole entry): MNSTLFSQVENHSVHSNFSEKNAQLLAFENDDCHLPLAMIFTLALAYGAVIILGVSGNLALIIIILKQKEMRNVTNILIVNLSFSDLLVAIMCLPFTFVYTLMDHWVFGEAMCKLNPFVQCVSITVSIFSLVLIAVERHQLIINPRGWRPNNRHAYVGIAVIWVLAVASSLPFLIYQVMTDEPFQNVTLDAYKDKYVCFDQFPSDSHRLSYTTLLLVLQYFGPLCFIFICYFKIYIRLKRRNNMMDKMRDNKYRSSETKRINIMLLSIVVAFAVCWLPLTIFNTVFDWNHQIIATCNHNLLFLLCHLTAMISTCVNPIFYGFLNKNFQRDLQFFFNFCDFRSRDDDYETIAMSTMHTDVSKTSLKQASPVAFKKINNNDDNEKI
Kind of assay: Affinity for cloned Y1 receptor using [125I]PYY as radioligand.

Assay [2] has as its target T2, Neuropeptide Y receptor type 2 (Homo sapiens, UniProt P49146).
T2 sequence (P49146 whole entry): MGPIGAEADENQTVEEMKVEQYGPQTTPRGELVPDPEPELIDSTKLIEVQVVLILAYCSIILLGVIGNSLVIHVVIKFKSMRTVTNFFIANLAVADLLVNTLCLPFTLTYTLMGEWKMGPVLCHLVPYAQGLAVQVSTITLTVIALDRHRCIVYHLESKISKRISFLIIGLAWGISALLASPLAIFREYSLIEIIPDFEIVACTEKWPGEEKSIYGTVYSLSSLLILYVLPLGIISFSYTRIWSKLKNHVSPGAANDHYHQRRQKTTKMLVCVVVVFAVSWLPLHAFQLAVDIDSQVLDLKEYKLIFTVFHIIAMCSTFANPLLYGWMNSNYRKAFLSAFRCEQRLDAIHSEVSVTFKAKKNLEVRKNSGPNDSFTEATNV
The assay is described as follows: Affinity for cloned Y2 receptor using [125I]PYY as radioligand.

The target in assay [3] is T3, Neuropeptide Y receptor type 5 (Homo sapiens, UniProt Q15761).
T3 sequence (Q15761 whole entry): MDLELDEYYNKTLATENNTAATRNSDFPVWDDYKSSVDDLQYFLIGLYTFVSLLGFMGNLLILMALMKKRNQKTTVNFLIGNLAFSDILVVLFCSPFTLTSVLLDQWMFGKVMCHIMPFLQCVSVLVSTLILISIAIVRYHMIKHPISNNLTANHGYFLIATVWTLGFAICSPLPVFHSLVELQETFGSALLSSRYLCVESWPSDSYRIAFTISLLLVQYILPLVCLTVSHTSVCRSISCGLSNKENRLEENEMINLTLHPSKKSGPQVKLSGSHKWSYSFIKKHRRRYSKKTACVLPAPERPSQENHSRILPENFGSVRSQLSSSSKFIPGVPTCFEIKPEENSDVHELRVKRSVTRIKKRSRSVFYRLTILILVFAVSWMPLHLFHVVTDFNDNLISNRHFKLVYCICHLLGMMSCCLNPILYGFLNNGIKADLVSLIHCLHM
The assay is described as follows: Affinity for cloned Y5 receptor using [125I]PYY as radioligand.

The target of assay [4] is T4, Neuropeptide Y receptor type 4 (Homo sapiens, UniProt P50391). Kind of assay: (§1) Affinity for cloned Y4 receptor using [125I]PP as radioligand.
The target of assay [5] is T5, Neuropeptide Y receptor type 1 (Homo sapiens) (UniProt P25929).
T5 sequence (whole entry): T1 sequence (P25929 whole entry)
The assay is described as follows: Antagonist potency for the inhibition of Forskolin stimulated cAMP synthesis in cells expressing cloned Y1 receptors. The assay is classed as functional.

Assay [6] deals with T4, Neuropeptide Y receptor type 4. Described as §1. In a few lines:
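Displacement binding with 125I-PP as tracer in cells expressing the Y4 receptor; PP served as the reference control.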
This is another data set of the same source.

Assay [7] shares this target. Kind of assay: Agonist potency for the inhibition of Forskolin stimulated cAMP synthesis in cells expressing cloned Y4 receptors; no effect means no agonist activity at <20 000 nM. The assay is classed as functional. In a few lines:
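Inhibition of forskolin-driven cAMP synthesis in cells expressing the Y4 receptor, with PP run as the reference control.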

The target of assay [8] is T2, Neuropeptide Y receptor type 2. The assay is described as follows: Agonist potency for the inhibition of Forskolin stimulated cAMP synthesis in cells expressing cloned Y2 receptors; no effect means no agonist activity at <20 000 nM. The assay is classed as functional.
The target in assay [9] is T3, Neuropeptide Y receptor type 5. The assay is described as follows: Agonist potency for the inhibition of Forskolin stimulated cAMP synthesis in cells expressing cloned Y5 receptors; no effect means no agonist activity at <20 000 nM. The assay is classed as functional.
The target of assay [10] is T5, Neuropeptide Y receptor type 1 (Homo sapiens). The assay is described as follows: Selectivity ratio of Y1/Y2/Y4/Y5; 1/2/1/200.

T4 sequence (P50391 whole entry): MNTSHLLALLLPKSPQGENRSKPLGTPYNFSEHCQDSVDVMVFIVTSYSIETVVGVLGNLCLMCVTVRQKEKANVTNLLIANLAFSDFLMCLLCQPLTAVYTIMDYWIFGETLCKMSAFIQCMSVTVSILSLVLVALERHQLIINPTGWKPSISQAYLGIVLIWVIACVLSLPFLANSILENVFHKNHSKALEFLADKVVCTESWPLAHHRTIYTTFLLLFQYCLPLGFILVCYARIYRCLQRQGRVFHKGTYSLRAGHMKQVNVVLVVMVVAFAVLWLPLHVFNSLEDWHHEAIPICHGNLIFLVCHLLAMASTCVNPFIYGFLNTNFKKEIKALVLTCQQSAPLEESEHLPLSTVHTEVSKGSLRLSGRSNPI

One may read the Ki as a dissociation constant, usually derived from enzyme kinetics or from competition with a known ligand. As for `CC[C@H](C)[C@H](N)C(=O)N[C@@H](CC(N)=O)C(=O)N1CCC[C@H]1C(=O)N[C@H](C(=O)N[C@@H](Cc1ccc(O)cc1)C(=O)N[C@@H](CCCNC(=N)N)C(=O)N[C@@H](CC(C)C)C(=O)N[C@@H](CCCNC(=N)N)C(=O)N[C@@H](Cc1ccc(O)cc1)C(=O)OC)[C@@H](C)CC` (H-INPIYRLRY-OMe), the Ki is 25.7 nM in assay [1], 1420 nM in assay [2], 7100 nM in assay [3] and 2400 nM in assay [4].
What is called Kb is the affinity of an antagonist, worked out from how it opposes an agonist. Read a high Kb as a less potent antagonist. `CC[C@H](C)[C@H](N)C(=O)N[C@H]1CCC(=O)NC[C@@H](C(=O)N[C@@H](Cc2ccc(O)cc2)C(=O)N[C@@H](CCCN=C(N)N)C(=O)N[C@@H](CC(C)C)C(=O)N[C@@H](CCCN=C(N)N)CN[C@@H](Cc2ccc(O)cc2)C(N)=O)NC(=O)[C@@H]2CCCN2C(=O)[C@H](NC(=O)[C@@H](N)[C@@H](C)CC)CCC(=O)NC[C@H](C(=O)N[C@@H](Cc2ccc(O)cc2)C(=O)N[C@@H](CCCN=C(N)N)C(=O)N[C@@H](CC(C)C)C(=O)N[C@@H](CCCN=C(N)N)CN[C@@H](Cc2ccc(O)cc2)C(N)=O)NC(=O)[C@@H]2CCCN2C1=O` came in with a Kb in [5] of 0.58 nM.
Regarding `CC[C@H](C)[C@H](N)C(=O)N[C@H]1CCC(=O)NC[C@@H](C(=O)N[C@@H](Cc2ccc(O)cc2)C(=O)N[C@@H](CCCNC(=N)N)C(=O)N[C@@H](CC(C)C)C(=O)N[C@@H](CCCNC(=N)N)CN[C@@H](Cc2ccc(O)cc2)C(N)=O)NC(=O)[C@@H]2CCCN2C(=O)[C@@H](NC(=O)[C@@H](N)[C@@H](C)CC)CCC(=O)NC[C@@H](C(=O)N[C@@H](Cc2ccc(O)cc2)C(=O)N[C@@H](CCCNC(=N)N)C(=O)N[C@@H](CC(C)C)C(=O)N[C@@H](CCCNC(=N)N)CN[C@@H](Cc2ccc(O)cc2)C(N)=O)NC(=O)[C@@H]2CCCN2C1=O`, the Ki stood at 0.46 nM in assay [1], 624 nM in [2], 65.5 nM in [6] and 7890 nM in assay [3].
In the case of `CC[C@H](C)[C@H](N)C(=O)N[C@@H](CC(N)=O)C(=O)N1CCC[C@H]1C(=O)N[C@@H](CSSC[C@@H](NC(=O)[C@@H]1CCCN1C(=O)[C@H](CC(N)=O)NC(=O)[C@@H](N)[C@@H](C)CC)C(=O)N[C@@H](Cc1ccc(O)cc1)C(=O)N[C@@H](CCCN=C(N)N)C(=O)N[C@@H](CC(C)C)C(=O)N[C@@H](CCCN=C(N)N)CN[C@@H](Cc1ccc(O)cc1)C(N)=O)C(=O)N[C@@H](Cc1ccc(O)cc1)C(=O)N[C@@H](CCCN=C(N)N)C(=O)N[C@@H](CC(C)C)C(=O)N[C@@H](CCCN=C(N)N)CN[C@@H](Cc1ccc(O)cc1)C(N)=O`, the Kb in assay [5] was 0.79 nM.
`CC[C@H](C)[C@H](N)C(=O)N[C@@H](CC(N)=O)C(=O)N1CCC[C@H]1C(=O)N[C@H](C(=O)N[C@@H](Cc1ccc(O)cc1)C(=O)N[C@@H](CCCNC(=N)N)C(=O)N[C@@H](CC(C)C)C(=O)N[C@@H](CCCNC(=N)N)CN[C@@H](Cc1ccc(O)cc1)C(N)=O)[C@@H](C)CC` (H-INPIYRL-{Argψ(CH2NH)TyrNH2}): the Ki in assay [1] was 34.8 nM; in [2], 1650 nM; in [3], 5080 nM; in assay [4] it was 3740 nM.
With `CC[C@H](C)[C@H](N)C(=O)N[C@@H](CC(N)=O)C(=O)N1CCC[C@H]1C(=O)N[C@@H](CSSC[C@H](NC(=O)[C@@H]1CCCN1C(=O)[C@H](CC(N)=O)NC(=O)[C@@H](N)[C@@H](C)CC)C(=O)N[C@@H](Cc1ccc(O)cc1)C(=O)N[C@@H](CCCNC(=N)N)C(=O)N[C@@H](CC(C)C)C(=O)N[C@@H](CCCNC(=N)N)CN[C@@H](Cc1ccc(O)cc1)C(N)=O)C(=O)N[C@@H](Cc1ccc(O)cc1)C(=O)N[C@@H](CCCNC(=N)N)C(=O)N[C@@H](CC(C)C)C(=O)N[C@@H](CCCNC(=N)N)CN[C@@H](Cc1ccc(O)cc1)C(N)=O`, the Ki in assay [1] came out at 2.3 nM; in [2], 822 nM; in assay [6], 65 nM; in [3], 2340 nM.
Regarding `CC[C@H](C)[C@H](N)C(=O)N[C@H]1CCC(=O)NC[C@@H](C(=O)N[C@@H](Cc2ccc(O)cc2)C(=O)N[C@@H](CCCN=C(N)N)C(=O)N[C@@H](CC(C)C)C(=O)N[C@@H](CCCN=C(N)N)C(=O)N[C@@H](Cc2ccc(O)cc2)C(=O)OC)NC(=O)[C@@H]2CCCN2C(=O)[C@@H](NC(=O)[C@@H](N)[C@@H](C)CC)CCC(=O)NC[C@@H](C(=O)N[C@@H](Cc2ccc(O)cc2)C(=O)N[C@@H](CCCN=C(N)N)C(=O)N[C@@H](CC(C)C)C(=O)N[C@@H](CCCN=C(N)N)C(=O)N[C@@H](Cc2ccc(O)cc2)C(=O)OC)NC(=O)[C@@H]2CCCN2C1=O`, the Ki in [1] came out at 0.27 nM; in [2], 1040 nM; in [6] it was 33.4 nM; in [3] it was 662 nM. In addition, the EC50 entry in [7], in assay [8] and in assay [9] was “Not Active” throughout.
Take `CC[C@H](C)[C@H](N)C(=O)N[C@@H](CC(N)=O)C(=O)N1CCC[C@H]1C(=O)N[C@@H](CSSC[C@H](NC(=O)[C@@H]1CCCN1C(=O)[C@H](CC(N)=O)NC(=O)[C@@H](N)[C@@H](C)CC)C(=O)N[C@@H](Cc1ccc(O)cc1)C(=O)N[C@@H](CCCN=C(N)N)C(=O)N[C@@H](CC(C)C)C(=O)N[C@@H](CCCN=C(N)N)C(=O)N[C@@H](Cc1ccc(O)cc1)C(=O)OC)C(=O)N[C@@H](Cc1ccc(O)cc1)C(=O)N[C@@H](CCCN=C(N)N)C(=O)N[C@@H](CC(C)C)C(=O)N[C@@H](CCCN=C(N)N)C(=O)N[C@@H](Cc1ccc(O)cc1)C(=O)OC`: the inhibitory constant (Ki) in assay [1] worked out at 4.8 nM; in assay [2], 1120 nM; in assay [6], 99 nM; in [3] it was 464 nM. The EC50 result in [7], in assay [8] and in assay [9] was “Not Active” in each case.
Consider `CC[C@H](C)[C@H](N)C(=O)N[C@@H](CC(N)=O)C(=O)N1CCC[C@H]1C(=O)N[C@@H](CSSC[C@@H](NC(=O)[C@@H]1CCCN1C(=O)[C@H](CC(N)=O)NC(=O)[C@@H](N)[C@@H](C)CC)C(=O)N[C@@H](Cc1ccc(O)cc1)C(=O)N[C@@H](CCCN=C(N)N)C(=O)N[C@@H](CC(C)C)C(=O)N[C@@H](CCCN=C(N)N)C(=O)N[C@@H](Cc1ccc(O)cc1)C(=O)OC)C(=O)N[C@@H](Cc1ccc(O)cc1)C(=O)N[C@@H](CCCN=C(N)N)C(=O)N[C@@H](CC(C)C)C(=O)N[C@@H](CCCN=C(N)N)C(=O)N[C@@H](Cc1ccc(O)cc1)C(=O)OC`, for which, in assay [5], the Kb turned out to be 2.3 nM.
Turning to `CC[C@H](C)[C@H](N)C(=O)N[C@@H](CC(N)=O)C(=O)N1CCC[C@H]1C(=O)N[C@@H](CSSC[C@H](NC(=O)[C@@H]1CCCN1C(=O)[C@H](CC(N)=O)NC(=O)[C@@H](N)[C@@H](C)CC)C(=O)N[C@@H](Cc1ccc(O)cc1)C(=O)N[C@@H](CCCN=C(N)N)C(=O)N[C@@H](CC(C)C)C(=O)N[C@@H](CCCN=C(N)N)CN[C@@H](Cc1ccc(O)cc1)C(N)=O)C(=O)N[C@@H](Cc1ccc(O)cc1)C(=O)N[C@@H](CCCN=C(N)N)C(=O)N[C@@H](CC(C)C)C(=O)N[C@@H](CCCN=C(N)N)CN[C@@H](Cc1ccc(O)cc1)C(N)=O`, the EC50 entry in assay [7], in [8] and in assay [9] was “Not Active” in each case.
Turning to H-INPIYRLRY-NH2, the Ki in [1] is 5 nM; in assay [2], 11.3 nM; in assay [3], greater than 1000 nM; in [4], 5.8 nM. Further, in assay [10], the Selectivity entry is given as “Y1/Y4/Y2/Y5”.
